Screening results (PubChem)
Shown are actives, neighbours in structure and some others; about 2.3% of the full set was active somewhere.
TRPC6 act – activates the mouse TRPC6 cation channel. Q61143. HEK293-TRPC6 membrane potential dye fluorescence; hits give high values. B-score at 10 µM. hit rate 0.13% among 310,000. AID 2550;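 active = B-score of the integrated fluorescence ratio above library mean plus 3 SD, and starting fluorescence ratio within library mean plus 5 SD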;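 also: higher score means more depolarization so channel activation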
Target sequence (Q61143 whole entry, looked up): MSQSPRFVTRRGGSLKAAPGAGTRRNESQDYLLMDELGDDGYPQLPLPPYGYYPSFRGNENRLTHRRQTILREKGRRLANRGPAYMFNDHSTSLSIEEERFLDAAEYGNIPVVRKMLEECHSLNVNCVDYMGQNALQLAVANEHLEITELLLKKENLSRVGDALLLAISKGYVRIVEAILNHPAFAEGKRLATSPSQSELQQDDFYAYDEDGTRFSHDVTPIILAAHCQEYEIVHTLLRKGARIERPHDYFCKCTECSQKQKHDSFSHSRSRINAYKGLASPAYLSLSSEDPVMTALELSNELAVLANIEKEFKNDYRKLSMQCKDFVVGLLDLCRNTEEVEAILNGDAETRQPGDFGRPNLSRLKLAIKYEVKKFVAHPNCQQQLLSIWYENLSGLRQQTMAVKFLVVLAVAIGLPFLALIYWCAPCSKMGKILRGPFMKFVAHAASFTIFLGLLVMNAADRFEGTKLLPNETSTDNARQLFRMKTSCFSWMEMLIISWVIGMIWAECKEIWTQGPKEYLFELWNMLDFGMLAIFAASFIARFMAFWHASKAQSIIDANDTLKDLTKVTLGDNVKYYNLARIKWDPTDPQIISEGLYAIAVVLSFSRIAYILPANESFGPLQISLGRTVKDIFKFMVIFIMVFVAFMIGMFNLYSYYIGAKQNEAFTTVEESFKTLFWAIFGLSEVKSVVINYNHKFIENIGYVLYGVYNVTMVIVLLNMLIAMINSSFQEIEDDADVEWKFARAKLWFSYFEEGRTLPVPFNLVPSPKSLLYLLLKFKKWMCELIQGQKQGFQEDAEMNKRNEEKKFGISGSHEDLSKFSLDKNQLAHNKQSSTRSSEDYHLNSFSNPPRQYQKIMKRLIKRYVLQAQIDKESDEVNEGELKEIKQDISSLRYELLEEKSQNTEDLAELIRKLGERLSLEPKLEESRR
TRPC6 inh – inhibitors of mouse TRPC6 channel. AID 2553. Q61143. B-score at 10 µM. hit rate 1.1% among 310,000. HEK293-TRPC6, membrane potential dye, ACh-evoked depolarization; hits give low values;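 active = B-score under library mean minus 3 SD, initial fluorescence not abnormally high, positive integrated signal ratio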;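 also: B-score derived from integrated fluorescence ratio over the kinetic read; more negative B-score means stronger inhibition of depolarization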
TRPC4 act – TRPC4 (mouse) channel activation; hit rate 0.49% among 310,000; Q9QUQ5; HEK293 TRPC4beta/mu-opioid, Fluo4 calcium fluorescence; hits give high values; B-score at 10 µM;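 active = B-score above 5 SD of library B-scores, and initial fluorescence ratio not above library mean plus 5 SD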;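 also: positive B-score marks a calcium rise read as TRPC4 activation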
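Material: HEK293 stable line with TRPC4beta plus mu-opioid receptor; technique: Fluo4 calcium-sensitive dye fluorescence, kinetic, 1 Hz baseline; timing: Fluo4 dye loading 45 min at room temperature, 110 s recording; controls: assay buffer as low control, maximal DAMGO as high control; read-out: integrated baseline-normalised fluorescence ratio, converted to per-well B score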
TRPC4 inh – TRPC4 (mouse) channel inhibition; HEK293 TRPC4beta/mu-opioid, DAMGO-evoked Fluo4 calcium flux; hits give low values; B-score at 10 µM; hit rate 0.39% among 300,000; Q9QUQ5; AID 2247;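 active = B-score over 3 SD under the library average, no early fluorescence shift, positive overall ratio signal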
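Assay system: TRPC4beta/mu-opioid receptor HEK293 cell line; compound dosing: single concentration per test compound; detection: Fluo4 Ca2+ flux fluorescence; evaluation: per-well B score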
TRPC4 PAM – allosterically enhances the mouse TRPC4 cation channel; Q9QUQ5; B-score at 10 µM; HEK293 TRPC4beta/mu-opioid, DAMGO EC20, Fluo-4 Ca2+ flux; hits give high values; hit rate 0.42% among 310,000;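 active = B-score of calcium response area above 5 SD of library B-scores, with initial fluorescence ratio within 5 SD of library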
TRPC4 spec 2 – second check of whether TRPC6 inhibitors also affect mouse TRPC4 | hit rate 42% among 920 | inhibition, % at 10 µM | HEK293 TRPC4/MOR, membrane potential dye fluorescence; channel activated by saturating DAMGO dose | AID 2776 | shares compounds with TRPC6 inh;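 active = compounds whose fluorescence signal differed from control wells by over 3 SD, either direction, in both duplicate plates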
TRPC4 spec – tests whether TRPC6 inhibitors also affect mouse TRPC4. activity change, negative = inhibition, % at 10 µM. AID 2777. shares compounds with TRPC6 inh. hit rate 61% among 920. HEK293 TRPC4/mu-opioid, membrane potential fluorescence;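 active = rise or fall in signal beyond 3 SD of buffer-only wells in both replicate plates, either sign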;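 also: integrated kinetic ratio of fluorescence range over baseline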
HEK293 MPD ctr 2-1 – second check of TRPC6 inhibitor effects in parental HEK293 cells. shares compounds with TRPC6 inh. parental HEK293 membrane potential dye fluorescence; maximal acetylcholine challenge after compound addition. signal change vs control, % at 10 µM. hit rate 31% among 920;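 active = membrane potential signal moving either way by over 3 SD of the maximum-effect control, in both duplicate plates, meaning non-specific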
HEK293 MPD ctr-1 – checks TRPC6 inhibitor effects in parental HEK293 cells | shares compounds with TRPC6 inh | membrane potential signal change, % at 10 µM | parental HEK293 membrane potential dye fluorescence | hit rate 60% among 920;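 active = membrane potential signal shifting up or down by more than 3 SD of buffer-only wells, on both duplicate plates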
HEK293 MPD ctr-2 – parental HEK293 nonspecific activity of TRPC6 modulators | shares compounds with TRPC6 inh | membrane potential dye fluorescence | membrane potential signal change, % at 10 µM | hit rate 51% among 2,400 | AID 488924;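 active = membrane potential signal moves up or down beyond 5 SD from buffer-only wells, on both duplicate plates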
HEK293 MPD ctr 2-2 – second check of TRPC6 modulator effects in parental HEK293 cells. membrane potential dye fluorescence; after compound, maximal acetylcholine stimulation. hit rate 14% among 2,400. shares compounds with TRPC6 inh. inhibition, % at 10 µM;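 active = membrane potential signal drops by more than 5 SD from the mean control signal, in both duplicate plates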
TRPC4 ctr mod – mouse TRPC4 off-target activity of TRPC6 modulators; shares compounds with TRPC6 inh; HEK293 TRPC4/mu-opioid, membrane potential fluorescence; percent change from control (negative = decrease, positive = increase), % at 10 µM; hit rate 69% among 2,400;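 active = membrane potential signal moved up or down beyond 5 SD of buffer control wells, in both duplicate plates, actives on both sides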
TRPC4 ctr inh 2 – second check of whether TRPC6 modulators also affect mouse TRPC4 | hit rate 55% among 2,400 | AID 488928 | shares compounds with TRPC6 inh | inhibition, % at 10 µM | HEK293 TRPC4/mu-opioid, membrane potential dye fluorescence; stimulated with maximal-effect DAMGO;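 active = drop in membrane potential signal beyond 5 SD of the control wells in both duplicate plates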;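 also: TRPC4 counter screen for TRPC6 hits run under conditions tuned for TRPC6 not TRPC4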
TRPC6 inh conf – mouse TRPC6 inhibitor confirmation | shares compounds with TRPC6 inh | HEK293-TRPC6, membrane potential dye, ACh-evoked depolarization | inhibition, % at 10 µM | hit rate 43% among 3,300 | AID 488960;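 active = fluorescence ratio falls more than 5 SD below the full-stimulation control mean, in both duplicate runs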;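 also: integrated fluorescence ratio of peak minus minimum over baseline after agonist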
TRPC6 act conf – mouse TRPC6 activator confirmation; shares compounds with TRPC6 inh; HEK293-TRPC6 membrane potential dye fluorescence, FDSS; activation, % at 10 µM; hit rate 11% among 2,800;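 active = ratio signal rise beyond 5 SD above unstimulated control wells' mean, seen in both duplicate runs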
Numbers stand for hits; n = inactive; x = no result shown.

SMILES	TRPC6 act	TRPC6 inh	TRPC4 act	TRPC4 inh	TRPC4 PAM	HEK293 MPD ctr-2	HEK293 MPD ctr 2-2	TRPC4 ctr mod	TRPC4 ctr inh 2	TRPC6 inh conf	TRPC6 act conf	others
COc1cc(O)c(C(CCN2CCCC(C)C2)c2ccc(N(C)C)cc2)c(OC)c1 (configuration not stated)	n	-7	n	n	n	x	x	x	x	n	n	TRPC4 spec 2=61.5%;TRPC4 spec=n;HEK293 MPD ctr 2-1=n;HEK293 MPD ctr-1=n
CC(=O)c1ccc(OCCCC(=O)OCc2nnc(-c3ccc(Cl)cc3)o2)cc1	n	n	n	n	n	x	x	x	x	x	x
CCOc1ccc(S(=O)(=O)Nc2ccc(C(=O)N3CCCC3)cc2)cc1	n	n	n	n	n	x	x	x	x	x	x
CCOC(=O)Cc1csc(NC(=O)CSc2nc(=O)[nH]c3c2CCC3)n1	n	n	n	n	n	x	x	x	x	x	x
Cc1ccc(OCC(=O)NCCS(=O)(=O)N2CCN(c3ccccc3)CC2)cc1	n	n	n	n	n	x	x	x	x	x	x
Cc1ccc(CNC(=O)C2CCC(=O)N(CCc3ccc(Cl)cc3)C2)s1 (configuration not stated)	n	n	n	n	n	x	x	x	x	x	x
COc1cc(/C=C2/C(=O)N(c3cccc(Br)c3)N=C2C)cc(OC)c1O	n	-5.39	n	n	n	n	n	-26.5%	72.5%	53.0%	n
Cc1ccc(CNC(=O)c2cc3cc(Br)ccc3oc2=N)cc1	n	n	n	n	n	x	x	x	x	x	x
CS(=O)(=O)N(CC(=O)NC1CC2CCC1C2)c1ccc(Oc2ccccc2)cc1 (configuration not stated)	n	n	n	n	n	x	x	x	x	x	x
Oc1ccc(CN2CCc3ccccc3C2)c2cccnc12	n	-7.3	n	-5	n	x	x	x	x	n	n	TRPC4 spec 2=49%;TRPC4 spec=2.4%;HEK293 MPD ctr 2-1=n;HEK293 MPD ctr-1=5.0%
CCOC(=O)N1CCC2(CC1)C(C#N)=C(N)OC1=C2C(=O)CC(C)C1 (configuration not stated)	n	n	n	n	n	x	x	x	x	x	x
COc1cc(N=Nc2cccc(S(N)(=O)=O)c2)c2ccccc2c1N	n	n	n	n	n	x	x	x	x	x	x
CCCN(CC(=O)Nc1ccc(C(N)=O)cc1)CC(=O)Nc1ccc(F)c(F)c1F	n	n	n	n	n	x	x	x	x	x	x
CCN(Cc1ccncc1)C(=O)C(CO)c1ccccc1 (configuration not stated)	n	-5.7	n	n	n	n	66%	n	n	82%	n
Cc1cc(C)n(S(=O)(=O)c2ccc(F)cc2)n1	n	n	n	n	n	x	x	x	x	x	x
O=C(NCc1ccc2c(c1)OCO2)C(=O)NCC1OCCCN1S(=O)(=O)c1ccc(F)cc1 (configuration not stated)	n	n	n	n	n	x	x	x	x	x	x
CN1C(=O)CS/C1=N\NC(=O)COc1cccc2cccnc12	n	-5.9	n	n	n	-230%	n	-42%	n	n	n
CCOC(=O)c1cnc2ccc(C)cc2c1Nc1ccc(N2CCOCC2)cc1	n	-5.7	n	n	n	-154%	68%	-32%	44%	68%	n
CN1CCN(/N=C/c2ccc(-c3ccc([N+](=O)[O-])cc3Cl)o2)CC1	13	n	n	n	n	260%	n	39%	n	n	92%
COc1ccc2c(c1)c(/C=N/Nc1nc3ccccc3[nH]1)c(C)n2C	n	-8.2	n	n	n	-122%	n	-36%	75%	38%	n
Cc1ccccc1Cn1c(=N)n(CC(O)c2ccco2)c2ccccc21 (configuration not stated)	n	-5.2	n	-6	n	143%	n	49%	99%	48%	x
CCCc1cc(C(=O)Nc2cc(OC)c(Cl)cc2OC)no1	n	n	n	n	n	x	x	x	x	x	x
CN1CCCC(C#CC(O)(c2ccccc2)c2ccccc2)C1 (configuration not stated)	n	-8.75	n	n	n	x	x	x	x	n	n	TRPC4 spec 2=n;TRPC4 spec=n;HEK293 MPD ctr 2-1=n;HEK293 MPD ctr-1=n
CC[n+]1c(/C=C/c2ccc(OC(C)=O)c(OC)c2)ccc2ccccc21	n	-7.6	n	n	n	-264%	124%	-45%	70%	77%	n
Cc1onc(-c2ccccc2)c1C(=O)NNC(=O)c1ccccc1O	n	n	n	n	n	x	x	x	x	x	x
SMILES	TRPC6 act	TRPC6 inh	TRPC4 act	TRPC4 inh	TRPC4 PAM	HEK293 MPD ctr-2	HEK293 MPD ctr 2-2	TRPC4 ctr mod	TRPC4 ctr inh 2	TRPC6 inh conf	TRPC6 act conf	others
COCCNC(=O)CSCc1cc(C)cc(C)c1	n	n	n	n	n	x	x	x	x	x	x
OC(COc1ccc(Cl)cc1Cl)Cn1ccnc1 (configuration not stated)	n	n	n	n	n	x	x	x	x	x	x
CC(c1ccco1)N(C(=O)c1ccccc1NS(=O)(=O)c1ccc(Cl)c([N+](=O)[O-])c1)c1ccccn1 (configuration not stated)	n	n	n	n	n	x	x	x	x	x	x
Cc1ccc(-c2c[n+]3c(n2-c2ccccc2)SCC3)cc1	n	-5.41	n	n	n	n	n	-11.0%	n	n	n
CCCCN(C)CCCNC(=O)c1cn(CC)c2ccc(S(=O)(=O)N3CCc4ccccc4C3)cc2c1=O	n	-6.9	n	n	n	x	x	x	x	n	n	TRPC4 spec 2=52%;TRPC4 spec=-18%;HEK293 MPD ctr 2-1=n;HEK293 MPD ctr-1=-160%
COc1ccc(-n2c(-c3ccc(Br)cc3)c[n+]3c2CCc2ccccc2-3)cc1	n	-5.33	n	n	n	-149.5%	n	18.0%	62.5%	n	n
Cc1cc(S(=O)(=O)N2CCCCC2CCNC(=O)C(=O)NCC2CCCO2)ccc1F (configuration not stated)	n	n	n	n	n	x	x	x	x	x	x
CCOc1ccccc1N1CCN(C/C=C/c2ccc(N(C)C)cc2)CC1	n	-6.5	n	n	n	n	n	n	66%	50%	n
